Active and inactive are the calls of the source. No cut-off for these calls is given here.
How the values were obtained:
[1] = system: RAW264.7; experiment: Antiinflammatory activity in mouse RAW264.7 cells assessed as decrease in LPS-induced TNFalpha production preincubated for 30 mins followed by LPS stimulation measured after 18 hrs by ELISA; type: functional, cell-based
Procedure, shortened: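 RAW 264.7 cells, 1.5×10^6/well, 24 h, medium refreshed; pretreated with increasing compound 30 min, then LPS 100 ng/mL for 18 h; supernatant TNF-α quantified by sandwich ELISA against recombinant mouse standards.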

[2] = system: RAW264.7; experiment: Inhibition of LPS-induced PI3K-mediated AKT phosphorylation in mouse RAW264.7 cells at 1 to 10 uM preincubated for 1 hr followed by LPS stimulation for 15 to 30 mins by Western blot method; type: cell-based
Procedure, shortened: (§1)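 RAW 264.7 cells, 3×10^6 per dish overnight, pretreated 1 h with 1, 5 or 10 µM, then LPS 100 ng/mL for 15 or 30 min; nuclear/cytoplasmic lysates (20–30 µg) run on 10% SDS-PAGE, immunoblotted for phospho/total proteins, GAPDH loading control, ECL, densitometry; three independent experiments.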

[3] = system: HeLa; experiment: Cell cycle arrest in human HeLa cells assessed as accumulation at G2/M phase at 20 uM after 24 hrs by propidium iodide staining based flow cytometry (reference value: 15.7%); type: functional
Procedure, shortened: (§2)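 HeLa cells, 3×10^5/well, attached overnight, switched to serum-free medium for synchronisation, then DMSO or 5, 10, 20 µM for 24 h; cells fixed, PI-stained, G0/G1, S and G2/M fractions by flow cytometry; n = 3, mean ± SD.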

[4] = Inhibition of LPS-induced NFkappaB activation in mouse RAW264.7 cells assessed as reduction in nitric oxide production after 18 hrs by DAN assay; type: cell-based; details: RAW264.7, 18 h
Procedure, shortened: (§3)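 RAW 264.7 cells at 2×10^5 cells/mL, 24 h, medium refreshed, then LPS 100 ng/mL with or without graded compound for 18 h; nitrite in medium reacted with 2,3-diaminonaphthalene (0.05 mg/mL in 0.62 M HCl), 15 min in dark, as NO readout. n = 3, mean ± SD.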

[5] = system: RAW264.7; experiment: Antiinflammatory activity in mouse RAW264.7 cells assessed as decrease in LPS-induced NO production after 18 hrs by DAN assay; type: functional, cell-based; procedure, shortened: as §3
[6] = system: HeLa; experiment: Cell cycle arrest in human HeLa cells assessed as accumulation at G0/G1 phase after 24 hrs by propidium iodide staining based flow cytometry; type: functional; procedure, shortened: as §2
[7] = system: RAW264.7; experiment: Inhibition of LPS-induced ERK phosphorylation in mouse RAW264.7 cells at 1 to 10 uM preincubated for 1 hr followed by LPS stimulation for 15 to 30 mins by Western blot method; type: cell-based; procedure, shortened: as §1
[8] = system: HeLa; experiment: Growth inhibition of human HeLa cells after 48 hrs by WST1 assay; type: functional
[9] = target: T1, Toll-like receptor 7 (Homo sapiens) (UniProt Q9NYK1); experiment: Inhibition of human TLR7 expressed in HEK293 cells assessed as decrease in R848-induced NF-kappaB activation-mediated SEAP production at 5 uM after 24 hrs by Quanti-blue-based assay relative to control; type: cell-based
T1 sequence (whole entry): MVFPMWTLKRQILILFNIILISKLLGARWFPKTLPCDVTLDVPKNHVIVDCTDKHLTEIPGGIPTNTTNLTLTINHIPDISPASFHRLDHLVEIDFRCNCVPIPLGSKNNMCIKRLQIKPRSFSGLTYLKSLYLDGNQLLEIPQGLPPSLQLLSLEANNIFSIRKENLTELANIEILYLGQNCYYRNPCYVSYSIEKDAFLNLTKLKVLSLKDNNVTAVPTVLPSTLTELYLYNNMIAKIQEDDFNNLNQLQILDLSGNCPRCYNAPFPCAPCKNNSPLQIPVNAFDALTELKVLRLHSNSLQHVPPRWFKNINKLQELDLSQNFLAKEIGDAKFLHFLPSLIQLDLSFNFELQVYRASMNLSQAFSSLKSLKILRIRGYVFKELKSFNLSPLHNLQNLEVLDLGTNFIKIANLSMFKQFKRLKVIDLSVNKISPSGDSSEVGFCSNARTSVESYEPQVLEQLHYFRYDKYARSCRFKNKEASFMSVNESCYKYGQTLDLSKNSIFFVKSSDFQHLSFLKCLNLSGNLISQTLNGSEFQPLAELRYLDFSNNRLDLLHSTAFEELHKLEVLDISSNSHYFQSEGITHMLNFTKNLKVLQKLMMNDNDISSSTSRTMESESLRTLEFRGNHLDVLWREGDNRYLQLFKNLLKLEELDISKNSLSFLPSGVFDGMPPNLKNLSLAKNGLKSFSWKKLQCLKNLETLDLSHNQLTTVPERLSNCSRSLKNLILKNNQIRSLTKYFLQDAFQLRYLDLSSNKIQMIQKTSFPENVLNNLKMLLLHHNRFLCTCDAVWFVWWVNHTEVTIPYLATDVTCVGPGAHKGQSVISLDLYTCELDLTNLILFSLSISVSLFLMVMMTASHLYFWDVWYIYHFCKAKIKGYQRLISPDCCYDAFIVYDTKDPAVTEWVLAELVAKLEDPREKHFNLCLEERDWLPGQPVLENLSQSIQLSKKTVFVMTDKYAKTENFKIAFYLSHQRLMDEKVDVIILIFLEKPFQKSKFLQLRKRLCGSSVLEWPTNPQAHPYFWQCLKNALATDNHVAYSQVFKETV

[10] = system: HeLa; experiment: Cell cycle arrest in human HeLa cells assessed as accumulation at S phase at 5 uM after 24 hrs by propidium iodide staining based flow cytometry (reference value: 34.9%); type: functional; procedure, shortened: as §2
[11] = target: Interleukin-1 receptor type 1 (Homo sapiens, UniProt P14778); experiment: Inhibition of IL1R in TLR null HEK-blue cells assessed as decrease in IL-1beta-stimulated NF-kappaB activation-mediated SEAP production after 24 hrs by Quanti-blue-based assay; type: cell-based
Chain of Interleukin-1 receptor type 1 (P14778 whole entry): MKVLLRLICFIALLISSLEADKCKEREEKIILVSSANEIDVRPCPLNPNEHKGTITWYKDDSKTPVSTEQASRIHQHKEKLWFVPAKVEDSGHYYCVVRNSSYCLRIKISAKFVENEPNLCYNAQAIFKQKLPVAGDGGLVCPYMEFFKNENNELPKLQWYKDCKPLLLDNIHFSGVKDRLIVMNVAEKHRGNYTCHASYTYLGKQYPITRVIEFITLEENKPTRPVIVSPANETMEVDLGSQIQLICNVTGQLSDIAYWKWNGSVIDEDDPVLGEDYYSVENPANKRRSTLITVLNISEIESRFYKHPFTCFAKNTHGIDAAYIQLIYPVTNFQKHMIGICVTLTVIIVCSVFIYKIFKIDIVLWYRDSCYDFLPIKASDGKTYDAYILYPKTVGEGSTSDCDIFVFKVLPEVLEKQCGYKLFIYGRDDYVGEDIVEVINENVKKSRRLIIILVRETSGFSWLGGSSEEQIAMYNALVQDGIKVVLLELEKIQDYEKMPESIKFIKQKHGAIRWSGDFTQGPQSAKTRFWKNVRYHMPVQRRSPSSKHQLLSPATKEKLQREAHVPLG

[12] = system: HMEC; experiment: Cytotoxicity against HMEC up to 40 uM after 24 to 48 hrs by WST1 assay; type: cell-based; details: human
[13] = target: Mitogen-activated protein kinase 15 (Homo sapiens) (UniProt Q8TD08); experiment: Inhibition of wild-type human partial length ERK8 (M1 to P437 residues) expressed in bacterial expression system assessed as residual activity at 20 uM by Kinomescan method relative to control
Chain of Mitogen-activated protein kinase 15 (Homo sapiens) (Q8TD08 whole entry, the tested form may be a part): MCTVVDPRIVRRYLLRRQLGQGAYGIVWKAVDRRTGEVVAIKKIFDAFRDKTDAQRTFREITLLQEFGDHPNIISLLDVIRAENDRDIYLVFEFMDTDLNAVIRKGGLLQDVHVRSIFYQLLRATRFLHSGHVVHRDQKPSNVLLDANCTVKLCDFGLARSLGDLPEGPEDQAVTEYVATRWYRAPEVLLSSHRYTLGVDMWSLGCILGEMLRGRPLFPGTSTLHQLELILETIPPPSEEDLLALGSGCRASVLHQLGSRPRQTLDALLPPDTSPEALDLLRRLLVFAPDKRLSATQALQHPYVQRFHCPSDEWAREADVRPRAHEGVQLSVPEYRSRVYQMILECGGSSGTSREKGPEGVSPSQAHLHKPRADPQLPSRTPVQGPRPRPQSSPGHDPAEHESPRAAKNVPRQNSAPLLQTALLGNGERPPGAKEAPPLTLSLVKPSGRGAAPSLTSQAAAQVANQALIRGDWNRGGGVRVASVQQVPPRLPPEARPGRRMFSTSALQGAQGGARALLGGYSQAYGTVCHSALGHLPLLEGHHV

[14] = system: HeLa; experiment: Cell cycle arrest in human HeLa cells assessed as accumulation at G2/M phase at 5 uM after 24 hrs by propidium iodide staining based flow cytometry (reference value: 15.7%); type: functional; procedure, shortened: as §2
[15] = target: Toll-like receptor 8 (Homo sapiens) (UniProt Q9NR97); experiment: Antagonist activity at human TLR8 expressed in HEK293 cells assessed as decrease in R848-induced NF-kappaB activation-mediated SEAP production at 10^-9 to 10^-5 M after 24 hrs by Quanti-blue-based assay; type: cell-based
Chain of Toll-like receptor 8 (Homo sapiens) (Q9NR97 whole entry): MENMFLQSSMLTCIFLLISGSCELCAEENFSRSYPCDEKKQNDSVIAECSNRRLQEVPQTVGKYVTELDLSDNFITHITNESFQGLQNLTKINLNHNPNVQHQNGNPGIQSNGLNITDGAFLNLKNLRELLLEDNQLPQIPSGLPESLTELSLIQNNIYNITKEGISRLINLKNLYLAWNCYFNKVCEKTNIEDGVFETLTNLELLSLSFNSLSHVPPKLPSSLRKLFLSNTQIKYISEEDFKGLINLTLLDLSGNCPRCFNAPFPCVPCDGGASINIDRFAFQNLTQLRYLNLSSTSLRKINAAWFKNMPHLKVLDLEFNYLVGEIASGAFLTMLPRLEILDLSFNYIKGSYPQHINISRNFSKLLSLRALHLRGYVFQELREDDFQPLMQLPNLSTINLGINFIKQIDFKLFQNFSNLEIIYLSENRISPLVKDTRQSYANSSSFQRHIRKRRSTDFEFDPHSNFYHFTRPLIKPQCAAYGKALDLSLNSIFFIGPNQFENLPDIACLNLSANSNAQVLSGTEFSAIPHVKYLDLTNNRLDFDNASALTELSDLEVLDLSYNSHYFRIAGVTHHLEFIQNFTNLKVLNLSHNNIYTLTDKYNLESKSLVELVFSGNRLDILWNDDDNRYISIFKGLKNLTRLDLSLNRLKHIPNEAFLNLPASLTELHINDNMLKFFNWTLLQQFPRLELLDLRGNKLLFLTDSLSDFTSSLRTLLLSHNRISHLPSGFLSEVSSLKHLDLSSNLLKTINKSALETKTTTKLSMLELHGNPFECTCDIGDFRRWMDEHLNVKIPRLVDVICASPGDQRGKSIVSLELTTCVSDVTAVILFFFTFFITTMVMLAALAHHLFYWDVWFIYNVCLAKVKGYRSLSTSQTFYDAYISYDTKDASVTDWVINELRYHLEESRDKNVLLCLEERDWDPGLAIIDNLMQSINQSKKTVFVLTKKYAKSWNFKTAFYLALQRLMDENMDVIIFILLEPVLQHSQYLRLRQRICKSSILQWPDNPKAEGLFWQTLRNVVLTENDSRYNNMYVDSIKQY
Procedure, shortened: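 HEK293 cells stably carrying a human TLR plus an NF-κB-driven SEAP reporter, seeded 5×10^4/well for 24 h at 37 °C, then stimulated: Pam3CSK4 100 µg/mL (TLR1/2), Pam2CSK4 100 µg/mL, poly I:C 5 µg/mL (TLR3), LPS 20 ng/mL (TLR4), flagellin 100 ng/mL (TLR5), R848 1 µg/mL (TLR7, TLR8), CpG-ODN2006 1 µg/mL (TLR9). After 24 h with compound, supernatant mixed with QUANTI-Blue, 1 h 37 °C, OD 620 nm.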

SMILES: O=C(NNC(=O)c1csc(-c2ccc(Cl)cc2Cl)n1)c1ccccn1
- Activity [1]: Dose-dependent effect
- inhibition [2]: Active
- Activity [3]: 3.9%
- IC50 [4]: 80 nM
- Activity [5]: Active
- Activity [6]: Dose-dependent effect
- inhibition [7]: inactive
- GI50 [8]: 1350 nM
- inhibition [9]: 99.6%
- Activity [10]: 48.4%
- IC50 [11]: 720 nM
- Activity [12]: Non-Toxic
- Activity [13]: 44%
- Activity [14]: 13.8%
- inhibition [15]: Active

From ChEMBL document CHEMBL4190396, “Discovery of Novel Small-Molecule Inhibitors of NF-κB Signaling with Antiinflammatory and Anticancer Properties” (J Med Chem, 2018)
